{
  "source": "ChEMBL document CHEMBL2384910",
  "about": "“Lead optimization of 5-amino-6-(2,2-dimethyl-5-oxo-4-phenylpiperazin-1-yl)-4-hydroxyhexanamides to reduce a cardiac safety issue: discovery of DS-8108b, an orally active renin inhibitor” (Bioorg Med Chem, 2013)",
  "key": {"[1]": {"tested_on": "Cynomolgus monkey", "experiment": "Inhibition of renin in po dosed furosemide pretreated cynomolgus monkey plasma after 1 to 24 hrs", "assay_type": "functional, organism-based", "details": "Macaca fascicularis; call rule not given here", "method_in_brief": "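Cynomolgus monkeys pretreated with furosemide given single oral dose 1, 3 or 10 mg/kg or vehicle 1% methylcellulose. Venous blood into EDTA-2Na tubes at 1, 2, 4, 8, 24 h, chilled, centrifuged cold, plasma frozen; plasma renin activity by radioimmunoassay.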"}, "[2]": {"tested_on": "Canis familiaris", "experiment": "Cardiotoxicity in anesthetized beagle dog assessed as change in QTc interval at 0.5 mg/kg/min, iv after 30 mins relative to baseline", "assay_type": "toxicity, organism-based, Canis lupus familiaris", "design": "route intravenous", "details": "in vivo, 0.5 h", "method_in_brief": "(§1)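 Anesthetized dogs; after ECG parameters stabilized, compound infused iv continuously at 0.5 mg/kg/min for 1 h. ECG changes at 30 min as % change from baseline; 2 mL blood drawn from left femoral artery for plasma drug concentration.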"}, "[3]": {"tested_on": "Canis familiaris", "experiment": "Cardiotoxicity in anesthetized beagle dog assessed as change in QRS width at 0.5 mg/kg/min, iv after 30 mins relative to baseline", "assay_type": "toxicity, organism-based, Canis lupus familiaris", "design": "route intravenous", "details": "in vivo, 0.5 h", "method_in_brief": "as §1"}, "[4]": {"tested_on": "Canis familiaris", "experiment": "Cardiotoxicity in anesthetized beagle dog assessed as change in heart rate at 0.5 mg/kg/min, iv after 30 mins relative to baseline", "assay_type": "toxicity, organism-based, Canis lupus familiaris", "design": "route intravenous", "details": "in vivo, 0.5 h", "method_in_brief": "as §1"}, "[5]": {"tested_on": "Oryctolagus cuniculus", "experiment": "Cardiotoxicity in anesthetized New Zealand White rabbit assessed as change in heart rate at 1 mg/kg/min, iv after 10 mins relative to baseline", "assay_type": "toxicity, organism-based", "design": "route intravenous", "details": "in vivo", "method_in_brief": "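Female NZW rabbits anesthetized with ketamine 35 mg/kg ip plus xylazine 5 mg/kg ip, tracheotomized, ventilated with room air. ECG and systemic pressure monitored; HR, PR, QRS, QT, QTc quantified. After stabilization, continuous iv infusion 1 mg/kg/min for 1 h; values at 10 min as % change from baseline.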"}, "[6]": {"species": "Oryctolagus cuniculus", "experiment": "Cardiotoxicity in New Zealand White rabbit heart assessed as change in QTc interval at 100 uM after 20 mins relative to baseline", "assay_type": "toxicity", "details": "ex_vivo", "method_in_brief": "(§2)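 Isolated Langendorff-perfused hearts from female NZW rabbits anesthetized with thiopental 30 mg/kg iv; heart excised into chilled Krebs-Henseleit solution. After parameters stabilized, compound perfused at 10, 30 and 100 µM for 20 min; ECG changes expressed as % change from baseline.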"}, "[7]": {"tested_on": "Heart", "experiment": "Cardiotoxicity in New Zealand White rabbit heart assessed as change in QRS width at 100 uM after 20 mins relative to baseline", "assay_type": "toxicity, tissue-based, Oryctolagus cuniculus", "method_in_brief": "as §2"}, "[8]": {"tested_on": "Heart", "experiment": "Cardiotoxicity in New Zealand White rabbit heart assessed as change in heart rate at 100 uM after 20 mins relative to baseline", "assay_type": "toxicity, tissue-based, Oryctolagus cuniculus", "method_in_brief": "as §2"}, "[9]": {"target": "Sodium channel protein type 5 subunit alpha (Homo sapiens, UniProt Q14524)", "sequence (Q14524 whole entry)": "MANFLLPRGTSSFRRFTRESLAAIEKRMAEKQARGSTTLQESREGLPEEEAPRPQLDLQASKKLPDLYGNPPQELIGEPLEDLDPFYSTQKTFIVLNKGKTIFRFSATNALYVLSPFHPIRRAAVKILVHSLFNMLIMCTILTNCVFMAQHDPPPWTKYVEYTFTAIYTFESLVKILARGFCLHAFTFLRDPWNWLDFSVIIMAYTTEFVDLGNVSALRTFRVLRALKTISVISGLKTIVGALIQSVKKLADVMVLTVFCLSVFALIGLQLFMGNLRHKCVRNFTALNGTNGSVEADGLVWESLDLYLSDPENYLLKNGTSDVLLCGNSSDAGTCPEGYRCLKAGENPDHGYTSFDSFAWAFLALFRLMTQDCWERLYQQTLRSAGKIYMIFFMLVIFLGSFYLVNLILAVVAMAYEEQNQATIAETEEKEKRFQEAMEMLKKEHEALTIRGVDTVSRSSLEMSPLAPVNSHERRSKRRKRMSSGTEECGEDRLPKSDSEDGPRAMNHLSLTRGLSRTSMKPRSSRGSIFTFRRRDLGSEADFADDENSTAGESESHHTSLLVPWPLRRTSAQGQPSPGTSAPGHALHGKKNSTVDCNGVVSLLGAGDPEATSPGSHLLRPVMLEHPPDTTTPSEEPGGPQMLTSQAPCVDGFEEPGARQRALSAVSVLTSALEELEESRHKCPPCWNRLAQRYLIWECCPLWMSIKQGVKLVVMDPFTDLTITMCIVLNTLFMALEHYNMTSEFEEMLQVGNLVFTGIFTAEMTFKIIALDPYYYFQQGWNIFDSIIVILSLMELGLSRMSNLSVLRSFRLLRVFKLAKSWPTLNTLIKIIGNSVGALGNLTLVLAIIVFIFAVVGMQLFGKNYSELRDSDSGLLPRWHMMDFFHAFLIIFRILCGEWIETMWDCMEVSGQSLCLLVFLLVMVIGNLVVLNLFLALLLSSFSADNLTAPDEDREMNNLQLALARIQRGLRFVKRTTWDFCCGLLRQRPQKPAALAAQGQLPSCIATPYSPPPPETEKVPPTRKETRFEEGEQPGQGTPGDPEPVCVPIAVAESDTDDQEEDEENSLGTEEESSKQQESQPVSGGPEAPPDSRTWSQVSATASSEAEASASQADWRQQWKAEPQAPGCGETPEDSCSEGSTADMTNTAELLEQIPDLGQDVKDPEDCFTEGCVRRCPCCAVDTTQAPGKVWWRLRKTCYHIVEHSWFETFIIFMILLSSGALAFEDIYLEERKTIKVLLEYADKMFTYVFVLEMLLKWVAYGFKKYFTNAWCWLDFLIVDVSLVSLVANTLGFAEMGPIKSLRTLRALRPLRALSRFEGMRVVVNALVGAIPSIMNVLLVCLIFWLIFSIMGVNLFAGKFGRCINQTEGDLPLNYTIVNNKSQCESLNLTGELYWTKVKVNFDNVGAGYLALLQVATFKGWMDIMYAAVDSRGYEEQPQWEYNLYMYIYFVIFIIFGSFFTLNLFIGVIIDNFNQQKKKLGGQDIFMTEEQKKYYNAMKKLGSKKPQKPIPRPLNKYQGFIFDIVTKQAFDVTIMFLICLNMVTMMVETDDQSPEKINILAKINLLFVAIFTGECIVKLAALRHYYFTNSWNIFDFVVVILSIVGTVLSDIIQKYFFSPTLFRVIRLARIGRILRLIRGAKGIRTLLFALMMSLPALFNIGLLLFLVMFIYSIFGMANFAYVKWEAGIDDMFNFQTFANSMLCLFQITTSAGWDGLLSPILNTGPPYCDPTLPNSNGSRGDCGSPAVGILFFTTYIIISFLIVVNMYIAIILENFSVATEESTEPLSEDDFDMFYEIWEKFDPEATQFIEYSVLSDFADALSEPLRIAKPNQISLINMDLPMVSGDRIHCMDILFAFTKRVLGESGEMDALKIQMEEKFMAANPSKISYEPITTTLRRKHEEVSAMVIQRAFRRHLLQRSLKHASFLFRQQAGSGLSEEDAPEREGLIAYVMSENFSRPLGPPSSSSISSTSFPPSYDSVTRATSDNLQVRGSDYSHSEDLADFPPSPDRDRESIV", "experiment": "Inhibition of human voltage-gated Na channel 1.5 expressed in HEK293 cells at 100 uM after 2 mins by patch clamp technique", "assay_type": "cell-based", "details": "hek293, 2 min", "method_in_brief": "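HEK293 cells stably expressing hNav1.5; automated patch clamp. 20 ms pulses to −10 mV from −120 mV holding at 1 Hz continuously; peak sodium current measured; compound incubated 2 min.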"}, "[10]": {"tested_on": "Cynomolgus monkey", "experiment": "Cardiotoxicity in cynomolgus monkey assessed as change in pulse rate at 1000 mg/kg, po after 4 hrs relative to baseline", "details": "in vivo"}, "[11]": {"tested_on": "Cynomolgus monkey", "experiment": "Cardiotoxicity in conscious cynomolgus monkey assessed as change in heart rate at 1000 mg/kg, po after 4 hrs relative to baseline", "details": "in vivo"}},
  "data": [
    {"smiles": "CC[C@H](C[C@H](O)[C@@H](N)CN1CC(=O)N(c2ccccc2Cl)CC1(C)C)C(=O)N[C@H]1C2CC3CC1C[C@](O)(C3)C2.O=C(O)/C=C/C(=O)O", "values": [
      {"measurement": "inhibition", "setting": "[1]", "result": "Dose-dependent effect"},
      {"measurement": "Activity", "setting": "[2]", "result": -1.4, "unit": "%"},
      {"measurement": "Activity", "setting": "[3]", "result": 5.8, "unit": "%"},
      {"measurement": "Activity", "setting": "[4]", "result": -5.4, "unit": "%"},
      {"measurement": "Activity", "setting": "[5]", "result": 3.9, "unit": "%"},
      {"measurement": "Activity", "setting": "[6]", "result": -3.2, "unit": "%"},
      {"measurement": "Activity", "setting": "[7]", "result": 1.7, "unit": "%"},
      {"measurement": "Activity", "setting": "[8]", "result": -5.8, "unit": "%"},
      {"measurement": "inhibition (INH)", "setting": "[9]", "result": "Not Active"},
      {"measurement": "Activity", "setting": "[10]", "result": 0.3, "unit": "%"},
      {"measurement": "Activity", "setting": "[11]", "result": -4.2, "unit": "%"}
    ]}
  ]
}
